Tests used:
[1] = system: HeLa; test: The compound was tested in vitro for antitumor activity(50% inhibition of tumor cell growth) against HeLa human cell lines after 144 hr; assay type: functional; conditions: read-out: ID50 (the source's name)
Procedure, shortened: (§1)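 5 × 10^5 exponentially growing cells exposed to varying drug concentrations for 144 h, then counted with a Coulter counter. ID50 is the drug concentration in culture medium giving 50% inhibition of cell growth versus untreated controls.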

[2] = system: KB; test: The compound was tested in vitro for antitumor activity(50% inhibition of tumor cell growth) against KB human cell lines after 144 hr; assay type: functional; conditions: read-out: ID50 (the source's name); procedure, shortened: as §1
[3] = system: KB; test: The compound was tested in vitro for antitumor activity(50% inhibition of tumor cell growth) against KB human cell lines after 72 hr; assay type: functional; conditions: read-out: ID50 (the source's name)
Procedure, shortened: (§2)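 5 × 10^5 exponentially growing human tumour cells were exposed to a range of drug concentrations for the stated time (72 or 144 h), then counted on a Coulter counter. ID50 is the concentration in the culture medium giving 50% inhibition of cell growth relative to untreated controls.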

[4] = system: L1210; test: (§3) The compound was tested in vitro for antitumor activity(50% inhibition of tumor cell growth) against the L1210 murine cell lines after 72 hours; assay type: functional; conditions: Mus musculus, L1210, 72 h; read-out: ID50 (the source's name)
Procedure, shortened: (§4)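 Murine leukemia cells (P388, the doxorubicin-resistant subline P388/DX, or L1210) were grown as suspension cultures in 1640 medium with 10% fetal calf serum, 20 µM 2-mercaptoethanol, […] and antibiotics, at 37 °C in humidified 5% CO2. 5 × 10^5 exponentially growing cells were exposed to a range of drug concentrations for 72 h, then Coulter-counted. ID50 is the concentration giving 50% growth inhibition versus untreated controls.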

[5] = species on record: Mus musculus; test: (§5) The compound was tested in vitro for antitumor activity(50% inhibition of tumor cell growth) against the P388/doxorubicin resistant murine cell lines after 72 hours; assay type: functional; conditions: P388, 72 h, read-out: ID50 (the source's name); procedure, shortened: as §4
[6] = system: P388; test: (§6) The compound was tested in vitro for antitumor activity(50% inhibition of tumor cell growth) against the P388 murine cell lines after 72 hours; assay type: functional; conditions: Mus musculus, P388, 72 h; read-out: ID50 (the source's name); procedure, shortened: as §4
[7] = system: HeLa; test: The compound was tested in vitro for antitumor activity(50% inhibition of tumor cell growth) against HeLa human cell lines after 72 hr; assay type: functional; conditions: read-out: ID50 (the source's name); procedure, shortened: as §2
[8] = system: L1210; test: Antitumor activity against leukemia L1210 cells at 12.5 mg/kg/day expressed as mean survival of treated mice (T) to untreated (C) was reported; assay type: functional, Mus musculus
[9] = system: L1210; test: Antitumor activity against leukemia L1210 cells at 25.0 mg/kg/day expressed as mean survival of treated mice (T) to untreated (C) was reported; assay type: functional, Mus musculus
[10] = system: L1210; test: Antitumor activity against leukemia L1210 cells at 6.3 mg/kg/day expressed as mean survival of treated mice (T) to untreated (C) was reported; assay type: functional, Mus musculus
[11] = system: L1210; test: Antitumor activity against leukemia L1210 cells at 12.5 mg/kg/day expressed as Number of mice died for toxicity to number of treated mice; 0/10 mice; assay type: functional, Mus musculus
[12] = system: L1210; test: Antitumor activity against leukemia L1210 cells at 6.3 mg/kg/day expressed as Number of mice died for toxicity to number of treated mice; 0/10 mice; assay type: functional, Mus musculus
[13] = system: Mus musculus; test: Antitumor activity against leukemia P388/DX cells at 12.5 mg/kg/day expressed as toxic deaths in mice was reported; 0/10 mice; assay type: functional
Procedure, shortened: (§7)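 BDF1 mice given 10^6 doxorubicin-resistant P388 cells ip; the line was kept by weekly ip passage with doxorubicin. Compound was dissolved in distilled water just before use and given ip daily for 7 days from 24 h post-inoculation; 10 mice per dose. %T/C = median survival of treated/control ×100, with 125 significant. Toxicity was judged by autopsy (spleen and liver shrinkage).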

[14] = system: Mus musculus; test: Antitumor activity against leukemia P388/DX cells at 3.1 mg/kg/day expressed as toxic deaths in mice was reported; 0/10 mice; assay type: functional; procedure, shortened: as §7
[15] = system: Mus musculus; test: Antitumor activity against leukemia P388/DX cells at 6.3 mg/kg/day expressed as toxic deaths in mice was reported; 0/10 mice; assay type: functional; procedure, shortened: as §7
[16] = system: Mus musculus; test: Antitumor activity against leukemia P388/DX cells at 3.1 mg/kg/day expressed as mean survival of treated mice (T) to untreated (C) was reported; assay type: functional; procedure, shortened: as §7
[17] = system: Mus musculus; test: Antitumor activity against leukemia P388/DX cells at 6.3 mg/kg/day expressed as mean survival of treated mice (T) to untreated (C) was reported; assay type: functional; procedure, shortened: as §7
[18] = system: Mus musculus; test: Antitumor activity against leukemia P388/DX cells at 12.5 mg/kg/day expressed as mean survival of treated mice (T) to untreated (C) was reported; assay type: functional; procedure, shortened: as §7
[19] = system: L1210; test: Antitumor activity against leukemia L1210 cells at 25.0 mg/kg/day expressed as Number of mice died for toxicity to number of treated mice; 6/10 mice; assay type: organism-based; conditions: mouse, in vivo
[20] = system: L1210; test: Antitumor activity against leukemia L1210 cells at 150.0 mg/kg/day expressed as Number of mice died for toxicity to number of treated mice; 0/10 mice; assay type: functional, Mus musculus
[21] = system: L1210; test: Antitumor activity against leukemia L1210 cells at 75.0 mg/kg/day expressed as Number of mice died for toxicity to number of treated mice; 0/10 mice; assay type: functional, Mus musculus
[22] = system: L1210; test: Antitumor activity against leukemia L1210 cells at 150.0 mg/kg/day expressed as mean survival of treated mice (T) to untreated (C) was reported; assay type: functional, Mus musculus
[23] = system: L1210; test: Antitumor activity against leukemia L1210 cells at 75.0 mg/kg/day expressed as mean survival of treated mice (T) compared to untreated (C) was reported; assay type: functional, Mus musculus
[24] = system: Mus musculus; test: Antitumor activity against leukemia P388/DX cells at 100.0 mg/kg/day expressed as toxic deaths in mice was reported; 0/10 mice; assay type: functional
Procedure, shortened: (§8)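 BDF1 mice given 10^6 doxorubicin-resistant P388 cells ip. Compound was dissolved in distilled water just before use and given ip daily for 9 days from 24 h post-inoculation. %T/C = median survival of treated/control ×100, with 125 significant. Toxic deaths were judged by gross autopsy, mainly from reduced spleen and liver size.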

[25] = system: Mus musculus; test: Antitumor activity against leukemia P388/DX cells at 150.0 mg/kg/day expressed as mean survival of treated mice (T) to untreated (C) was reported; assay type: functional; procedure, shortened: as §8
[26] = system: Mus musculus; test: Antitumor activity against leukemia P388/DX cells at 300.0 mg/kg/day expressed as mean survival of treated mice (T) to untreated (C) was reported; assay type: functional; procedure, shortened: as §8
[27] = system: Mus musculus; test: Antitumor activity against leukemia P388/DX cells at 100.0 mg/kg/day expressed as mean survival of treated mice (T) to untreated (C) was reported; assay type: functional; procedure, shortened: as §8
[28] = system: Mus musculus; test: Antitumor activity against leukemia P388/DX cells at 150.0 mg/kg/day expressed as toxic deaths in mice was reported; 2/20 mice; conditions: in vivo
[29] = system: Mus musculus; test: Antitumor activity against leukemia P388/DX cells at 300.0 mg/kg/day expressed as toxic deaths in mice was reported; 8/20 mice; conditions: in vivo
[30] = system: L1210; test: as §3; assay type: functional; conditions: Mus musculus, L1210, 72 h; read-out: ID50 (the source's name); remark: listed apart in the source
Procedure, shortened: (§9)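 Suspension cultures were grown in 1640 medium with 10% fetal calf serum, 20 µM 2-mercaptoethanol, […] and antibiotics at 37 °C in 5% CO2. 5×10^5 exponentially growing cells were exposed to varying drug concentrations for 72 h, then counted with a Coulter counter. ID50 is the concentration giving 50% growth inhibition versus untreated controls.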

[31] = species on record: Mus musculus; test: as §5; assay type: functional; conditions: P388, 72 h, read-out: ID50 (the source's name); procedure, shortened: as §9; remark: listed apart in the source
[32] = system: P388; test: as §6; assay type: functional; conditions: Mus musculus, P388, 72 h; read-out: ID50 (the source's name); procedure, shortened: as §9; remark: listed apart in the source

Nc1ncnc2c1ncn2[C@@H]1O[C@H](CO)[C@@H](O)[C@H]1O [ADENOSINE]
IC50 [1]: 27700 nM | IC50 [2]: 25400 nM | IC50 [3]: 89800 nM | IC50 [4]: 23600 nM | IC50 [5]: 10800 nM | IC50 [6]: 12700 nM | IC50 [7]: 46000 nM

Nc1ccnc2c1ncn2[C@@H]1O[C@H](CO)[C@@H](O)[C@H]1O
IC50 [1]: 1200 nM | IC50 [2]: 600 nM | IC50 [3]: 300 nM | T/C [8]: 113% | T/C [9]: 88% | T/C [10]: 100% | Activity [11]: 0 | Activity [12]: 0 | IC50 [4]: 1800 nM | Activity [13]: 0 | Activity [14]: 0 | Activity [15]: 0 | IC50 [5]: 400 nM | T/C [16]: 106% | T/C [17]: 106% | T/C [18]: 111% | IC50 [6]: 1100 nM | IC50 [7]: 1200 nM | Activity [19]: 6

O=[N+]([O-])c1ccnc2c1ncn2C1O[C@H](CO)[C@@H](O)[C@H]1O (some centres not stated)
IC50 [1]: 27000 nM | IC50 [2]: 13100 nM | IC50 [3]: 33800 nM | Activity [20]: 0 | Activity [21]: 0 | T/C [22]: 106% | T/C [23]: 106% | IC50 [4]: 11800 nM | Activity [24]: 0 | IC50 [5]: 8100 nM | T/C [25]: 97% | T/C [26]: 22% | T/C [27]: 95% | IC50 [6]: 12500 nM | IC50 [7]: 64100 nM | Activity [28]: 2 | Activity [29]: 8

O=c1[nH]cc(F)c(=O)[nH]1 [FLUOROURACIL]
IC50 [1]: 800 nM | IC50 [2]: 2000 nM | IC50 [3]: 13800 nM | IC50 [30]: 400 nM | IC50 [31]: 100 nM | IC50 [32]: 300 nM | IC50 [7]: 6100 nM

Nc1ccn([C@@H]2O[C@H](CO)[C@@H](O)[C@@H]2O)c(=O)n1 [CYTARABINE]
IC50 [1]: 100 nM | IC50 [2]: 1100 nM | IC50 [3]: 1000 nM | IC50 [4]: 20 nM | IC50 [5]: 10 nM | IC50 [6]: 20 nM | IC50 [7]: 600 nM

Reference: ChEMBL document CHEMBL1123889, “Improved synthesis and antitumor activity of 1-deazaadenosine” (J Med Chem, 1987)
